ChEMBL document CHEMBL5034013, “Discovery of VNRX-7145 (VNRX-5236 Etzadroxil): An Orally Bioavailable β-Lactamase Inhibitor for Enterobacterales Expressing Ambler Class A, C, and D Enzymes” (J Med Chem, 2021)

Legend:
Escherichia coli [1] = assay: Antibacterial activity against Escherichia coli SI-P026TC expressing CMY-2/TEM-1 assessed as concentration required to restore ceftibuten activity incubated for 16 to 20 hrs in presence of 1 ug/ml ceftibuten by broth microdilution method; type: functional; details: time 16-20 hrs
Klebsiella pneumoniae [2] = assay: Antibacterial activity against Klebsiella pneumoniae expressing TEM-1/SHV-12 assessed as concentration required to restore ceftibuten activity incubated for 16 to 20 hrs in presence of 1 ug/ml ceftibuten by broth microdilution method; type: functional; details: time 16-20 hrs
Escherichia coli [3] = assay: Antibacterial activity against Escherichia coli expressing CTX-M-15/TEM-1 assessed as concentration required to restore ceftibuten activity incubated for 16 to 20 hrs in presence of 1 ug/ml ceftibuten by broth microdilution method; type: functional; details: time 16-20 hrs
Escherichia coli [4] = assay: In vivo antibacterial activity against Escherichia coli expressing TEM-1/CTX-M-15 infected in C3H/HeJ mouse assessed as log10 reduction in CFU in kidney administration of compound:ceftibuten 1:1 ratio at 1 to 300 mg/kg, sc every 12 hrs for 3 days starting from 4 days post infection and measured at 7 days post infection (reference value: 6.7 log10CFU); type: functional; details: dose 1-300 mg/kg; time 3 day
Escherichia coli [5] = assay: Antibacterial activity against Escherichia coli 786978 expressing KPC assessed as concentration required to restore ceftibuten activity incubated for 16 to 20 hrs in presence of 1 ug/ml ceftibuten by broth microdilution method; type: functional; details: time 16-20 hrs
Klebsiella pneumoniae [6] = assay: Antibacterial activity against Klebsiella pneumoniae expressing SHV-11/TEM-1/KPC-3 assessed as concentration required to restore ceftibuten activity incubated for 16 to 20 hrs in presence of 1 ug/ml ceftibuten by broth microdilution method; type: functional; details: time 16-20 hrs
[7] = Inhibition of bacterial beta-lactamase KPC-2 using imipenem as substrate preincubated for 15 mins followed by substrate addition and measured after 10 mins by spectrophotometric analysis; set-up: species or system Bacteria
Summary of the method: (§1)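 IC50 is the mean of duplicate runs on separate days. A run was repeated automatically if it differed by more than 20% from the previous result.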

Klebsiella pneumoniae [8] = assay: Antibacterial activity against Klebsiella pneumoniae expressing SHV-5/KPC-2/TEM-1 assessed as concentration required to restore ceftibuten activity incubated for 16 to 20 hrs in presence of 1 ug/ml ceftibuten by broth microdilution method; type: functional; details: time 16-20 hrs
Klebsiella pneumoniae [9] = assay: Antibacterial activity against Klebsiella pneumonia 217917 expressing CMY-2/TEM-1 assessed as concentration required to restore ceftibuten activity incubated for 16 to 20 hrs in presence of 1 ug/ml ceftibuten by broth microdilution method; type: functional; details: time 16-20 hrs
Summary of the method: (§2)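 Tested against a 25-strain challenge panel of clinical E. coli and K. pneumoniae isolates carrying ESBL (n = 5), KPC (n = 11), class C (n = 4) or OXA-48 (n = 5) β-lactamases. Ceftibuten was held at 1 μg/mL while the BLI concentration varied. The read-out was the BLI concentration that rescued ceftibuten activity.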

Klebsiella pneumoniae [10] = assay: Antibacterial activity against Klebsiella pneumoniae expressing OXA-48 assessed as concentration required to restore ceftibuten activity incubated for 16 to 20 hrs in presence of 1 ug/ml ceftibuten by broth microdilution method; type: functional; details: time 16-20 hrs
Klebsiella pneumoniae [11] = assay: Antibacterial activity against Klebsiella pneumonia DOV expressing OXA-48 assessed as concentration required to restore ceftibuten activity incubated for 16 to 20 hrs in presence of 1 ug/ml ceftibuten by broth microdilution method; type: functional; details: time 16-20 hrs; summary of the method: as §2
Escherichia coli [12] = assay: Antibacterial activity against Escherichia coli 664520 expressing OXA-48 assessed as concentration required to restore ceftibuten activity incubated for 16 to 20 hrs in presence of 1 ug/ml ceftibuten by broth microdilution method; type: functional; details: time 16-20 hrs; summary of the method: as §2
Escherichia coli [13] = assay: Antibacterial activity against Escherichia coli expressing CTX-M-2 assessed as concentration required to restore ceftibuten activity incubated for 16 to 20 hrs in presence of 1 ug/ml ceftibuten by broth microdilution method; type: functional; details: time 16-20 hrs
[14] = Inhibition of bacterial beta-lactamase SHV-5 using cefotaxime as substrate preincubated for 15 mins followed by substrate addition and measured after 10 mins by spectrophotometric analysis; set-up: species or system Bacteria; summary of the method: as §1
Klebsiella pneumoniae [15] = assay: Antibacterial activity against Klebsiella pneumoniae expressing SHV-12/TEM-1/KPC-2/AmpC assessed as concentration required to restore ceftibuten activity incubated for 16 to 20 hrs in presence of 1 ug/ml ceftibuten by broth microdilution method; type: functional; details: time 16-20 hrs
[16] = AUC in mouse at 1.2 mg/kg, sc; type: ADME, organism-based; set-up: dose 1.2 mg/kg; details: in vivo
Escherichia coli [17] = assay: In vivo antibacterial activity against Escherichia coli expressing TEM-1/CTX-M-15 infected in C3H/HeJ mouse assessed as log10 reduction in CFU in bladder administration of compound:ceftibuten 1:1 ratio at 1 to 300 mg/kg, sc every 12 hrs for 3 days starting from 4 days post infection and measured at 7 days post infection (reference value: 5.8 log10CFU); details: dose 1-300 mg/kg; time 3 day
Escherichia coli [18] = assay: Antibacterial activity against Escherichia coli J53 expressing SHV-5/TEM-1/AmpC assessed as concentration required to restore ceftibuten activity incubated for 16 to 20 hrs in presence of 1 ug/ml ceftibuten by broth microdilution method; type: functional; details: time 16-20 hrs
Escherichia coli [19] = assay: Antibacterial activity against Escherichia coli 664507 expressing OXA-48 assessed as concentration required to restore ceftibuten activity incubated for 16 to 20 hrs in presence of 1 ug/ml ceftibuten by broth microdilution method; type: functional; details: time 16-20 hrs; summary of the method: as §2
Klebsiella pneumoniae [20] = assay: Antibacterial activity against Klebsiella pneumoniae 845670 expressing KPC assessed as concentration required to restore ceftibuten activity incubated for 16 to 20 hrs in presence of 1 ug/ml ceftibuten by broth microdilution method; type: functional; details: time 16-20 hrs
Klebsiella pneumoniae [21] = assay: Antibacterial activity against Klebsiella pneumoniae expressing SHV-12/TEM-1 assessed as concentration required to restore ceftibuten activity incubated for 16 to 20 hrs in presence of 1 ug/ml ceftibuten by broth microdilution method; type: functional; details: time 16-20 hrs
Escherichia coli [22] = assay: Antibacterial activity against Escherichia coli expressing AmpC/SHV-12/CTX-M-15/TEM-1 assessed as concentration required to restore ceftibuten activity incubated for 16 to 20 hrs in presence of 1 ug/ml ceftibuten by broth microdilution method; type: functional; details: time 16-20 hrs
Klebsiella pneumoniae [23] = assay: Antibacterial activity against Klebsiella pneumoniae expressing KPC-3/TEM-1/AmpC assessed as concentration required to restore ceftibuten activity incubated for 16 to 20 hrs in presence of 1 ug/ml ceftibuten by broth microdilution method; type: functional; details: time 16-20 hrs
Klebsiella pneumoniae [24] = assay: Antibacterial activity against Klebsiella pneumoniae expressing SHV-1/TEM-1/KPC-2 assessed as concentration required to restore ceftibuten activity incubated for 16 to 20 hrs in presence of 1 ug/ml ceftibuten by broth microdilution method; type: functional; details: time 16-20 hrs
Klebsiella pneumoniae [25] = assay: Antibacterial activity against Klebsiella pneumoniae 196477 expressing AmpC/CMY-2/TEM-1/CTX-M-15 assessed as concentration required to restore ceftibuten activity incubated for 16 to 20 hrs in presence of 1 ug/ml ceftibuten by broth microdilution method; type: functional; details: time 16-20 hrs
Klebsiella pneumoniae [26] = assay: Antibacterial activity against Klebsiella pneumoniae 156309 expressing SHV-11/TEM-1/KPC-2 assessed as concentration required to restore ceftibuten activity incubated for 16 to 20 hrs in presence of 1 ug/ml ceftibuten by broth microdilution method; type: functional; details: time 16-20 hrs
Escherichia coli [27] = assay: In vivo antibacterial activity against Escherichia coli expressing TEM-1/CTX-M-15 infected in C3H/HeJ mouse assessed as log10 reduction in CFU in urine administration of compound:ceftibuten 1:1 ratio at 1 to 300 mg/kg, sc every 12 hrs for 3 days starting from 4 days post infection and measured at 7 days post infection (reference value: 6.7 log10CFU); type: functional; details: dose 1-300 mg/kg; time 3 day
[28] = Apparent permeability across basolateral to apical side in human Caco-2 cells at 5 uM measured after 2 hrs by LC-MS/MS method; type: ADME, cell-based; details: caco-2, 2 h
[29] = AUC in mouse at 12 mg/kg, sc; type: ADME, organism-based; set-up: dose 12 mg/kg; details: in vivo
Summary of the method: (§3)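 Single-dose pharmacokinetics of the parent BLI in mice given subcutaneously at 1.2, 12 and 38 mg/kg. The AUC is reported in mg∗h/L and was used to check dose proportionality. The study was run to choose dosing regimens for the murine ascending UTI efficacy model.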

Klebsiella pneumoniae [30] = assay: Antibacterial activity against Klebsiella pneumonia SI-C05 expressing OXA-48 assessed as concentration required to restore ceftibuten activity incubated for 16 to 20 hrs in presence of 1 ug/ml ceftibuten by broth microdilution method; type: functional; details: time 16-20 hrs; summary of the method: as §2
[31] = Apparent permeability across apical to basolateral side in human Caco-2 cells at 5 uM measured after 2 hrs by LC-MS/MS method; type: ADME, cell-based; details: caco-2, 2 h
[32] = AUC in mouse at 38 mg/kg, sc; type: ADME, organism-based; set-up: dose 38 mg/kg; details: in vivo; summary of the method: as §3
Escherichia coli [33] = assay: Antibacterial activity against Escherichia coli expressing TEM-1/SHV-12 assessed as concentration required to restore ceftibuten activity incubated for 16 to 20 hrs in presence of 1 ug/ml ceftibuten by broth microdilution method; type: functional; details: time 16-20 hrs
Klebsiella pneumoniae [34] = assay: Antibacterial activity against Klebsiella pneumoniae 845661 expressing KPC assessed as concentration required to restore ceftibuten activity incubated for 16 to 20 hrs in presence of 1 ug/ml ceftibuten by broth microdilution method; type: functional; details: time 16-20 hrs
Escherichia coli [35] = assay: Antibacterial activity against Escherichia coli 849121 expressing KPC assessed as concentration required to restore ceftibuten activity incubated for 16 to 20 hrs in presence of 1 ug/ml ceftibuten by broth microdilution method; type: functional; details: time 16-20 hrs

## CCC(=O)N[C@H]1Cc2cccc(C(=O)O)c2OB1O [LEDABORBACTAM]
Escherichia coli [1]
  Activity: 0.5 µg/mL
Klebsiella pneumoniae [2]
  Activity: 0.016 µg/mL
Escherichia coli [3]
  Activity: 0.12 µg/mL
Escherichia coli [4]
  Activity: 2 log10CFU/ml
Escherichia coli [5]
  Activity: 0.5 µg/mL
Klebsiella pneumoniae [6]
  Activity: 0.06 µg/mL
[7]
  IC50: 80 nM
Klebsiella pneumoniae [8]
  Activity: <=0.002 ug ml-1
Klebsiella pneumoniae [9]
  Activity: 0.12 µg/mL
Klebsiella pneumoniae [10]
  Activity: 1 µg/mL
Klebsiella pneumoniae [11]
  Activity: 0.016 µg/mL
Escherichia coli [12]
  Activity: 1 µg/mL
Escherichia coli [13]
  Activity: 0.004 µg/mL
[14]
  IC50: 126 nM
Klebsiella pneumoniae [15]
  Activity: 0.25 µg/mL
[16]
  AUC: 7800 ng·h/mL
Escherichia coli [17]
  Activity: 3.2 log10CFU/ml
Escherichia coli [18]
  Activity: 0.03 µg/mL
Escherichia coli [19]
  Activity: 0.03 µg/mL
Klebsiella pneumoniae [20]
  Activity: <=0.002 ug ml-1
Klebsiella pneumoniae [21]
  Activity: 0.06 µg/mL
Escherichia coli [22]
  Activity: 0.016 µg/mL
Klebsiella pneumoniae [23]
  Activity: 0.5 µg/mL
Klebsiella pneumoniae [24]
  Activity: 1 µg/mL
Klebsiella pneumoniae [25]
  Activity: 0.016 µg/mL
Klebsiella pneumoniae [26]
  Activity: 0.5 µg/mL
Escherichia coli [27]
  Activity: 4 log10CFU/ml
[28]
  Papp: 0.15 10^-6 cm/s
[29]
  AUC: 76000 ng·h/mL
Klebsiella pneumoniae [30]
  Activity: 0.03 µg/mL
[31]
  Papp: 0.11 10^-6 cm/s
[32]
  AUC: 250000 ng·h/mL
Escherichia coli [33]
  Activity: 0.03 µg/mL
Klebsiella pneumoniae [34]
  Activity: 2 µg/mL
Escherichia coli [35]
  Activity: <=0.002 ug ml-1
